The values below come from the RNAGym collection of RNA variant scans (doi:10.1038/s41586-018-0170-7).

B1: tRNA (parent)
chain: GUUCCGUUGGCGUAAUGGUAACGCGUCUCCCUCCUAAGGAGAAGACUGCGGGUUCGAGUCCCGUACGGAACG

The data set covers variants of B1. Description: yeast fitness, log relative to wild type (ln ratio); higher = fitter; tRNA-Arg(CCU), competitive growth, 37 C, 1 M NaCl. The gist of the method:
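BY4742 cells without the chromosomal tRNA-Arg(CCU) gene carried a combinatorial variant library on a HIS3 centromeric plasmid, from two independent transformations. After 4 generations in SC-HIS at 30 °C, pools spent ~6.5 generations (~26.5 h) in SC-HIS 1M NaCl at 37 °C, giving three outputs per input, and 125 bp paired-end Illumina reads counted the variants. Fitness is the natural log of each genotype's generations over the wild type's, with generations taken as OD-scaled log2 output/input frequency weighted by inverse variance across replicates.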
For GUUCCAUUGGCGUAAUGGUAACGCGUUUCCCUCCUAAGGAGACGAUUGCGGGUUCGAGUCCCGUAUGGGUCG, the “yeast fitness (ln)” value is -0.306.

As for GUUCCAUUGGCGUAAUGGUAACGCGUUUCCCUCCUAAGGAGACGAUUGCGGGUUCGAGUCCCGUAUGGGGCG, the “yeast fitness (ln)” value was -0.369.

Consider GUUCCAUUGGCGUAAUGGUAACGCGUUUCCCUCCUAAGGAGACGAUUGCGGGUUCGAGUCCCGUACGGAUUG, for which the “yeast fitness (ln)” value was -0.239.

As to GUUCCAUUGGCGUAAUGGUAACGCGUUUCCCUCCUAAGGAGACGAUUGCGGGUUCGAGUCCCGUACGGAGUG, the “yeast fitness (ln)” value was -0.25.

On to GUUCCAUUGGCGUAAUGGUAACGCGUUUCCCUCCUAAGGAGACGAUUGCGGGUUCGAGUCCCGUACGGGUUG, for which the “yeast fitness (ln)” value was -0.441.

Regarding GUUCCAUUGGCGUAAUGGUAACGCGUUUCCCUCCUAAGGAGAAGAUUGCGGGUUCGAGUCCCGUACGGAACG, the “yeast fitness (ln)” value is -0.149.

For the variant GUUCCAUUGGCGUAAUGGUAACGCGUUUCCCUCCUAAGGAGACGACUGCGGGUUCGAGUCCCGUAAGGAUUG, the “yeast fitness (ln)” value is -0.37.

GUUCCAUUGGCGUAAUGGUAACGCGUUUCCCUCCUAAGGAGAAGACUGCGGGUUCGAGUCCCGUACGGGUUG: the “yeast fitness (ln)” value is -0.416.

On to GUUCCAUUGGCGUAAUGGUAACGCGUUUCCCUCCUAAGGAGACGACUGCGGGUUCGAGUCCCGUAUGGAUUG, for which the “yeast fitness (ln)” value is -0.441.

As to GUUCCAUUGGCGUAAUGGUAACGCGUUUCCCUCCUAAGGAGACGACUGCGGGUUCGAGUCCCGUACGGAUUG, the “yeast fitness (ln)” value was -0.322.

For the variant GUUCCAUUGGCGUAAUGGUAACGCGUUUCCCUCCUAAGGAGACGAUUGCGGGUUCGAGUCCCGUAAGGGUUG, the “yeast fitness (ln)” value is -0.471.

Regarding GUUCCAUUGGCGUAAUGGUAACGCGUUUCCCUCCUAAGGAGAAGAUUGCGGGUUCGAGUCCCGUACGGGGCG, the “yeast fitness (ln)” value is -0.237.

On to GUUCCAUUGGCGUAAUGGUAACGCGUUUCCCUCCUAAGGAGAAGAUUGCGGGUUCGAGUCCCGUACGGGUCG, for which the “yeast fitness (ln)” value was -0.257.

As to GUUCCAUUGGCGUAAUGGUAACGCGUUUCCCUCCUAAGGAGACGAUUGCGGGUUCGAGUCCCGUACGGGACG, the “yeast fitness (ln)” value is -0.166.

Take GUUCCAUUGGCGUAAUGGUAACGCGUUUCCCUCCUAAGGAGACGAUUGCGGGUUCGAGUCCCGUACGGAUCG: the “yeast fitness (ln)” value is -0.139.

As for GUUCCAUUGGCGUAAUGGUAACGCGUUUCCCUCCUAAGGAGACGAUUGCGGGUUCGAGUCCCGUACGGAGCG, the “yeast fitness (ln)” value is -0.128.

Consider GUUCCAUUGGCGUAAUGGUAACGCGUUUCCCUCCUAAGGAGACGAUUGCGGGUUCGAGUCCCGUAUGGAGUG, for which the “yeast fitness (ln)” value was -0.213.

Regarding GUUCCAUUGGCGUAAUGGUAACGCGUUUCCCUCCUAAGGAGACGAUUGCGGGUUCGAGUCCCGUAUGGGAUG, the “yeast fitness (ln)” value was -0.307.

Turning to GUUCCAUUGGCGUAAUGGUAACGCGUUUCCCUCCUAAGGAGAAGACUGCGGGUUCGAGUCCCGUACGGAGCG, the “yeast fitness (ln)” value is -0.148.

Regarding GUUCCAUUGGCGUAAUGGUAACGCGUUUCCCUCCUAAGGAGAAGACUGCGGGUUCGAGUCCCGUACGGAUCG, the “yeast fitness (ln)” value is -0.17.

Turning to GUUCCAUUGGCGUAAUGGUAACGCGUUUCCCUCCUAAGGAGACGACUGCGGGUUCGAGUCCCGUAUGGGAUG, the “yeast fitness (ln)” value was -0.368.

GUUCCAUUGGCGUAAUGGUAACGCGUUUCCCUCCUAAGGAGACGACUGCGGGUUCGAGUCCCGUAUGGAAUG: the “yeast fitness (ln)” value was -0.264.

Turning to GUUCCAUUGGCGUAAUGGUAACGCGUUUCCCUCCUAAGGAGACGAUUGCGGGUUCGAGUCCCGUAUGGGACG, the “yeast fitness (ln)” value is -0.188.

Regarding GUUCCAUUGGCGUAAUGGUAACGCGUUUCCCUCCUAAGGAGAAGACUGCGGGUUCGAGUCCCGUACGGGGCG, the “yeast fitness (ln)” value was -0.12.

As to GUUCCAUUGGCGUAAUGGUAACGCGUUUCCCUCCUAAGGAGAAGACUGCGGGUUCGAGUCCCGUACGGGUCG, the “yeast fitness (ln)” value is -0.243.

Consider GUUCCAUUGGCGUAAUGGUAACGCGUUUCCCUCCUAAGGAGACGAUUGCGGGUUCGAGUCCCGUAUGGAUUG, for which the “yeast fitness (ln)” value was -0.435.

Regarding GUUCCAUUGGCGUAAUGGUAACGCGUUUCCCUCCUAAGGAGACGAUUGCGGGUUCGAGUCCCGUAUGGGGUG, the “yeast fitness (ln)” value was -0.28.

On to GUUCCAUUGGCGUAAUGGUAACGCGUUUCCCUCCUAAGGAGACGACUGCGGGUUCGAGUCCCGUAAGGAUCG, for which the “yeast fitness (ln)” value is -0.204.

As for GUUCCAUUGGCGUAAUGGUAACGCGUUUCCCUCCUAAGGAGACGACUGCGGGUUCGAGUCCCGUAAGGAGCG, the “yeast fitness (ln)” value was -0.337.

Regarding GUUCCAUUGGCGUAAUGGUAACGCGUUUCCCUCCUAAGGAGACGAUUGCGGGUUCGAGUCCCGUACGGAACG, the “yeast fitness (ln)” value was -0.084.

For GUUCCAUUGGCGUAAUGGUAACGCGUUUCCCUCCUAAGGAGACGACUGCGGGUUCGAGUCCCGUAUGGGGUG, the “yeast fitness (ln)” value was -0.371.

In the case of GUUCCAUUGGCGUAAUGGUAACGCGUUUCCCUCCUAAGGAGACGAUUGCGGGUUCGAGUCCCGUAAGGAGUG, the “yeast fitness (ln)” value is -0.296.

In the case of GUUCCAUUGGCGUAAUGGUAACGCGUUUCCCUCCUAAGGAGAAGACUGCGGGUUCGAGUCCCGUACGGGGUG, the “yeast fitness (ln)” value is -0.265.

Consider GUUCCAUUGGCGUAAUGGUAACGCGUUUCCCUCCUAAGGAGACGACUGCGGGUUCGAGUCCCGUAUGGAGUG, for which the “yeast fitness (ln)” value was -0.302.

As for GUUCCAUUGGCGUAAUGGUAACGCGUUUCCCUCCUAAGGAGACGAUUGCGGGUUCGAGUCCCGUAUGGAGCG, the “yeast fitness (ln)” value is -0.193.

On to GUUCCAUUGGCGUAAUGGUAACGCGUUUCCCUCCUAAGGAGACGAUUGCGGGUUCGAGUCCCGUAUGGAUCG, for which the “yeast fitness (ln)” value is -0.183.

For GUUCCAUUGGCGUAAUGGUAACGCGUUUCCCUCCUAAGGAGACGAUUGCGGGUUCGAGUCCCGUAUGGAAUG, the “yeast fitness (ln)” value was -0.464.

As for GUUCCAUUGGCGUAAUGGUAACGCGUUUCCCUCCUAAGGAGAAGAUUGCGGGUUCGAGUCCCGUACGGGACG, the “yeast fitness (ln)” value was -0.183.
